Holding throughout (assay type): functional
Test [1] deals with G-401. Description: Tested in vitro against human ovarian cancer cells (G-401) for anticancer activity at dose 0 uM in presence of + beta galactosidase (Cell number 1*10 e-4). Put shortly:
(§1)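 G-401 human ovarian cancer cells seeded at 5 × 10^4 cells/mL in serum-free medium with compound (0–100 μM) plus E. coli β-galactosidase at 1 unit/mL. Cultured 3 days at 37 °C under 5% CO₂. Viable cells were counted by trypan blue exclusion and reported as cell number (×10^-4).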

The test system of test [2] is G-401. Description: Tested in vitro against human ovarian cancer cells (G-401) for anticancer activity at dose 1 uM (Cell number 1*10 e-4). Put shortly:
(§2)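 G-401 human ovarian cancer cells seeded at 5 × 10^4 cells/mL in serum-free medium, with or without compound at 0–100 μM. Cultured 3 days at 37 °C under 5% CO₂. Living cells were counted by trypan blue dye exclusion and reported as cell number (×10^-4).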

In test [3] the test system is G-401. As to the kind of experiment: Tested in vitro against human ovarian cancer cells (G-401) for anticancer activity at dose 100 uM in presence of + beta galactosidase (Cell number 1*10 e-4). Put shortly:
as §1

Test [4] deals with G-401. As to the kind of experiment: Tested in vitro against human ovarian cancer cells (G-401) for anticancer activity at dose 100 uM (Cell number 1*10 e-4). Put shortly:
as §2

Test [5] relates to G-401. As to the kind of experiment: Tested in vitro against human ovarian cancer cells (G-401) for anticancer activity at dose 0 uM (Cell number 1*10 e-4). The essentials:
as §2

Test [6] deals with G-401. As to the kind of experiment: Tested in vitro against human ovarian cancer cells (G-401) for anticancer activity at dose 10 uM in presence of + beta galactosidase (Cell number 1*10 e-4). Put shortly:
as §1

For test [7], the system named is G-401. As to the kind of experiment: Tested in vitro against human ovarian cancer cells (G-401) for anticancer activity at dose 1 uM in presence of + beta galactosidase (Cell number 1*10 e-4). The essentials: as §1
Test [8] concerns G-401. Description: Tested in vitro against human ovarian cancer cells (G-401) for anticancer activity at dose 10 uM (Cell number 1*10 e-4). The essentials:
as §2

Among the data in ChEMBL document CHEMBL1127382, “Synthesis of N-acetylglucosamine-modified ara-C and its effect on ovarian cancer cells” (1994) are Cell number values, retold here.

Structures are written as SMILES.

`Nc1ccn([C@@H]2O[C@H](CO[C@@H]3O[C@H](CO)[C@H](O)[C@H](O)[C@H]3O)[C@@H](O)[C@@H]2O)c(=O)n1`: the Cell number in the test with G-401 [1] is given as 46; with G-401 [2], 41; in the test with G-401 [3], 2; in the test with G-401 [4], 56; with G-401 [5] it was 55; in the test with G-401 [6], 6. In addition, the figures for the Cell number in the test with G-401 [7] and in the test with G-401 [8] were 15 and 38, respectively.
Take `Nc1ccn([C@@H]2O[C@H](CO)[C@@H](O)[C@@H]2O)c(=O)n1` [CYTARABINE]: the Cell number in the test on G-401 [2] turned out to be 0; with G-401 [4], 0; in the test with G-401 [5] it was 55; in the test with G-401 [8] it was 0.
